Laboratory results from ChEMBL document CHEMBL1135750, “Phenoxyphenyl sulfone N-formylhydroxylamines (retrohydroxamates) as potent, selective, orally bioavailable matrix metalloproteinase inhibitors” (J Med Chem, 2002).

What was measured:
Interstitial collagenase = molecular target: T1, Interstitial collagenase (Homo sapiens, UniProt P03956); assay: In vitro selective inhibition against matrix metalloprotease-1 (MMP-1) using a fluorimetric assay
T1 sequence (P03956 whole entry): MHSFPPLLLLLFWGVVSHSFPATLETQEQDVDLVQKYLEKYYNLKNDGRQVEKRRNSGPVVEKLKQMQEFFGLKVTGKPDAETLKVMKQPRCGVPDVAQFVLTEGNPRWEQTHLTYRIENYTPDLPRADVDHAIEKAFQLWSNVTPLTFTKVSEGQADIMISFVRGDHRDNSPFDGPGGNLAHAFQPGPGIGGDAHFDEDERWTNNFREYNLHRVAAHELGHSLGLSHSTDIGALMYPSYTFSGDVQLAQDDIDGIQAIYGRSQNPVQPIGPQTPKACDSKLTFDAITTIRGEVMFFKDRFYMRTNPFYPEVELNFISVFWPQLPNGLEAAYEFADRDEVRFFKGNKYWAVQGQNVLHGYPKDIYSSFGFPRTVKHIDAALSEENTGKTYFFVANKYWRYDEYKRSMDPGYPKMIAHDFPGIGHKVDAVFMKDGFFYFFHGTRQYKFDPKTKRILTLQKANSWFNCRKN

[1] = molecular target: Matrix metalloproteinase-9 (Homo sapiens, UniProt P14780); assay: In vitro selective inhibition against Matrix metalloprotease-9 (MMP-9) using fluorimetric assay
[2] = molecular target: 72 kDa type IV collagenase (Homo sapiens, UniProt P08253); assay: In vitro selective inhibition against matrix metalloprotease-2 (MMP-2) using fluorimetric assay
[3] = AUC in monkey; assay type: ADME; parameters: concentration or dose not given beside the values; settings: simiiformes, plasma
[4] = Area under the curve (AUC) after 3 mg/kg peroral administration in cynomolgus monkey; assay type: ADME, organism-based, Macaca fascicularis; parameters: dose 3 mg/kg, route oral; settings: in vivo, po
In short: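 Single oral dose of 3 mpk in cynomolgus monkeys, two animals per compound. Oral exposure is reported as AUC in μM·h.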

[5] = Half life measured as t1/2 in hours after iv administration in cynomolgus monkey; assay type: ADME, organism-based, Macaca fascicularis; settings: in vivo

Sequence of Matrix metalloproteinase-9 (P14780 whole entry): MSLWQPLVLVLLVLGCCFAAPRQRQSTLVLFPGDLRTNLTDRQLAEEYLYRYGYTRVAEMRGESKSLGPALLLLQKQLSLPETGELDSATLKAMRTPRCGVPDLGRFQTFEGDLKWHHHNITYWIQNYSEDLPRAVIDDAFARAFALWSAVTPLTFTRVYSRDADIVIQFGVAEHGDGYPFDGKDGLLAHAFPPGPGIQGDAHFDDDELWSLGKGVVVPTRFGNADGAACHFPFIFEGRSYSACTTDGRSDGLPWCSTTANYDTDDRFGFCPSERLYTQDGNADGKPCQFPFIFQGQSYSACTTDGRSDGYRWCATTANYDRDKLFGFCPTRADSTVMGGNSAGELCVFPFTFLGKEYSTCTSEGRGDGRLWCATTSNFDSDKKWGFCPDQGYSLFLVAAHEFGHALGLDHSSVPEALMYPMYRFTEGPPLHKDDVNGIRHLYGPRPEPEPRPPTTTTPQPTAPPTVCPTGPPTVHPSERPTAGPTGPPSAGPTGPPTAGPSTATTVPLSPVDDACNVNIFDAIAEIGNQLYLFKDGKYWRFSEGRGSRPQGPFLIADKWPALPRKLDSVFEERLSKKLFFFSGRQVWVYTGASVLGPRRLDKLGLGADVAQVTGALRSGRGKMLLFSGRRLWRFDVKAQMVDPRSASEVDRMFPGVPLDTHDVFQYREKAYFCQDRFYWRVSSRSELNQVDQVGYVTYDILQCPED
Sequence of 72 kDa type IV collagenase (P08253 whole entry): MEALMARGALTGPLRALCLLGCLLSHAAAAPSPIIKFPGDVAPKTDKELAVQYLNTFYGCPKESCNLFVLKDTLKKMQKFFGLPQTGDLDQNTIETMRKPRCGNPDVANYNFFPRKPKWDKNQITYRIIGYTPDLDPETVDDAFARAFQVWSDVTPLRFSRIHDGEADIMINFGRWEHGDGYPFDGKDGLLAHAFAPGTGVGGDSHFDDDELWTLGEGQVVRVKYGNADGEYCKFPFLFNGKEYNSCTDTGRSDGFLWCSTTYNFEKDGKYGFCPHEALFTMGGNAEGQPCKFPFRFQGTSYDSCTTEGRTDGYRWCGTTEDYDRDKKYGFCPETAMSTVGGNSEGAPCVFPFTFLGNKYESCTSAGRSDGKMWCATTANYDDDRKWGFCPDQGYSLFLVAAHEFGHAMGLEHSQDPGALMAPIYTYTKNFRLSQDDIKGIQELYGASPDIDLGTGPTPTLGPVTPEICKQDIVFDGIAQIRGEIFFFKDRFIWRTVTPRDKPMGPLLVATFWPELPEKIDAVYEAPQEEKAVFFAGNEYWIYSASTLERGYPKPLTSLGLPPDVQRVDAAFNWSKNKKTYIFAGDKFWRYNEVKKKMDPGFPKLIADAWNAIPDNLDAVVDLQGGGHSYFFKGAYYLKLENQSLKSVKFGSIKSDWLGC

IC50 (Interstitial collagenase) [µM] | IC50 [1] [nM] | IC50 [2] [nM] | AUC [3] [µM·h] | AUC [4] [µM·h] | half-life [5] [min] | Compound
> 50 | 4.1 | 7.4 | – | – | – | O=CN(O)C(CS(=O)(=O)c1ccc(Oc2ccc(OC(F)(F)F)cc2)cc1)c1ccccc1 (configuration not stated)
8 | 2 | 1.9 | 24 | – | – | CS(=O)(=O)N1CCC[C@H]1[C@@H](CS(=O)(=O)c1ccc(Oc2ccc(OC(F)(F)F)cc2)cc1)N(O)C=O
> 50 | 2 | 0.42 | – | 28 | – | O=CN(O)C(CS(=O)(=O)c1ccc(Oc2ccc(OC(F)(F)F)cc2)cc1)C1CCC2(CC1)OCCO2 (configuration not stated)
> 50 | 0.9 | 2.4 | – | – | – | COCC(CS(=O)(=O)c1ccc(Oc2ccc(OC(F)(F)F)cc2)cc1)N(O)C=O (configuration not stated)
2.5 | 1.8 | 1.4 | – | – | – | CN1C(=O)N(CC(CS(=O)(=O)c2ccc(Oc3ccc(C#N)cc3)cc2)N(O)C=O)C(=O)C1(C)C (configuration not stated)
9.9 | 1.4 | 0.91 | 11 | – | – | Cn1ccc(=O)n(CC(CS(=O)(=O)c2ccc(Oc3ccc(OC(F)(F)F)cc3)cc2)N(O)C=O)c1=O (configuration not stated)
– | 10 | 0.45 | 4 | – | 204 | CC1(C)NC(=O)N(CC(CS(=O)(=O)c2ccc(-c3ccc(C(F)(F)F)cc3)cc2)N(O)C=O)C1=O (configuration not stated)
6.7 | 9.7 | 3.6 | – | – | – | O=CN(O)C(CSc1cccs1)CS(=O)(=O)c1ccc(Oc2ccc(OC(F)(F)F)cc2)cc1 (configuration not stated)
– | 0.26 | 0.35 | – | – | 60 | O=CN(O)C(CO)CS(=O)(=O)c1ccc(Oc2ccc(OC(F)(F)F)cc2)cc1 (configuration not stated)
> 5 | 301 | 11 | – | – | – | O=C(C[C@H](CSc1ccccc1)C(=O)O)c1ccc(-c2ccc(Cl)cc2)cc1 [TANOMASTAT]
> 50 | 1.7 | 0.57 | 10 | – | 84 | O=CN(O)C(CCN1CCOCC1)CS(=O)(=O)c1ccc(Oc2ccc(OC(F)(F)F)cc2)cc1 (configuration not stated)
6.6 | 7.2 | 0.098 | 4 | – | – | CN(C)S(=O)(=O)CC(CS(=O)(=O)c1ccc(Oc2ccc(OC(F)(F)F)cc2)cc1)N(O)C=O (configuration not stated)
> 50 | 0.98 | 34 | – | – | – | COC(=O)c1ccc(CCC(CS(=O)(=O)c2ccc(Oc3ccc(OC(F)(F)F)cc3)cc2)N(O)C=O)cc1 (configuration not stated)
0.09 | 0.96 | 0.32 | 17 | – | 336 | CC1(C)NC(=O)N(CC(CS(=O)(=O)c2ccc(Oc3ccc(Cl)cc3)cc2)N(O)C=O)C1=O (configuration not stated)
> 50 | 5.5 | 1.5 | 2 | – | – | CC1(C)OCC(C[C@@H](CS(=O)(=O)c2ccc(Oc3ccc(OC(F)(F)F)cc3)cc2)N(O)C=O)O1 (some centres not stated)
> 50 | 2.2 | 1.7 | 1 | – | – | O=CN(O)C(CS(=O)(=O)c1ccc(Oc2ccc(OC(F)(F)F)cc2)cc1)c1ccccn1 (configuration not stated)
0.99 | 3.9 | 0.93 | 1 | – | – | CC1(C)NC(=O)N(CC(CS(=O)(=O)c2ccc(Oc3ccc(C#N)cc3)cc2)N(O)C=O)C1=O (configuration not stated)
> 50 | 0.79 | 0.33 | 41 | – | – | CS(=O)(=O)N1CCN(CCC(CS(=O)(=O)c2ccc(Oc3ccc(OC(F)(F)F)cc3)cc2)N(O)C=O)CC1 (configuration not stated)
> 50 | 37 | 62 | – | – | – | O=CN(O)C(CS(=O)(=O)c1ccc(Oc2ccc(OC(F)(F)F)cc2)cc1)c1ccc(C(F)(F)F)cc1 (configuration not stated)
5.2 | 0.9 | 1.3 | 3 | – | 132 | CN(C)CC(CS(=O)(=O)c1ccc(Oc2ccc(OC(F)(F)F)cc2)cc1)N(O)C=O (configuration not stated)
0.24 | 6.2 | 2.4 | – | – | – | CCCCOc1ccc(-c2ccc(S(=O)(=O)CC(CN3C(=O)NC(C)(C)C3=O)N(O)C=O)cc2)cc1 (configuration not stated)
8.3 | 1.1 | 20 | 5 | – | – | CCC1(CC)OCC([C@@H](CS(=O)(=O)c2ccc(Oc3ccc(OC(F)(F)F)cc3)cc2)N(O)C=O)O1 (some centres not stated)
